pIC50: −log10 of the molar value.
Assays:
[1] = test system: HepG2; test: Cytotoxicity in human HepG2 cells assessed as reduction in cell viability incubated for 48 hrs by CCK8 assay; type: functional, cell-based; conditions: HepG2, 48 h
In short: (§1)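 Exponentially growing cells, routinely kept in DMEM or RPMI1640 (line-dependent) with 10% FBS, penicillin/streptomycin at 37 °C and 5% CO₂, were seeded at 1.0 × 10⁴ cells/well in triplicate. The next day they were treated at 1.25–20 μM for 48 h. CCK-8 reagent was then added for 1 h and absorbance read at 450 nm. Controls received medium with 0.5% (v/v) DMSO.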

[2] = test system: Hep 3B2; test: Cytotoxicity in human Hep3B cells assessed as reduction in cell viability incubated for 48 hrs by CCK8 assay; type: functional, cell-based; in short: as §1
[3] = test system: HeLa; test: Cytotoxicity in human HeLa cells assessed as reduction in cell viability incubated for 48 hrs by CCK8 assay; type: functional, cell-based; in short: as §1
[4] = test system: MDA-MB-231; test: Cytotoxicity in human MDA-MB-231 cells assessed as reduction in cell viability incubated for 48 hrs by CCK8 assay; type: functional, cell-based; conditions: MDA-MB-231, 48 h; in short: as §1
[5] = test system: MCF7; test: Cytotoxicity in human MCF7 cells assessed as reduction in cell viability incubated for 48 hrs by CCK8 assay; type: functional, cell-based; conditions: MCF7, 48 h; in short: as §1
[6] = test system: T98G; test: Cytotoxicity in human T98G cells assessed as reduction in cell viability incubated for 48 hrs by CCK8 assay; type: cell-based; in short: as §1

Structure (SMILES)	pIC50 [1]	pIC50 [2]	pIC50 [3]	pIC50 [4]	pIC50 [5]	pIC50 [6]
OCc1ccc2oc(-c3ccc(O)cc3)nc2c1	< 4.70	< 4.70	5.33	< 4.70	< 4.70	< 4.70
COc1cc(O)ccc1-c1nc2cc(CO)ccc2o1	< 4.70	< 4.70	5.54	< 4.70	< 4.70	< 4.70
Cc1cc(-c2nc3cc(CO)ccc3o2)cc(C)c1N	< 4.70	< 4.70	4.72	< 4.70	< 4.70	< 4.70
COc1cc(-c2nc3cc(CO)ccc3o2)ccc1O	< 4.70	< 4.70	5.24	< 4.70	< 4.70	< 4.70
OCc1ccc2oc(-c3ccc(O)c(Cl)c3)nc2c1	< 4.70	< 4.70	4.96	< 4.70	< 4.70	< 4.70
OCc1ccc2oc(-c3ccc4[nH]ccc4c3)nc2c1	< 4.70	< 4.70	5.05	< 4.70	< 4.70	< 4.70
OCc1ccc2oc(-c3ccc4cc(O)ccc4c3)nc2c1	< 4.70	< 4.70	6.25	< 4.70	< 4.70	< 4.70
OCc1ccc2oc(-c3ccc(Cl)cc3)nc2c1	< 4.70	< 4.70	4.80	< 4.70	< 4.70	< 4.70
